From the EternaBench riboswitch data

Test system: MS2 coat protein
Assay: apparent Kd, MS2 coat protein; higher = weaker binding; RNA-MaP array; tryptophan 2.4 mM where present
Outline: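 Designs were transcribed by stalled E. coli RNA polymerase on Illumina sequencing-chip clusters. They were titrated with SNAP-549-labelled MS2 coat protein from 0.7 or 1.5 nM, doubling to 3 µM, in 100 mM Tris-HCl pH 7.5, 80 mM KCl, 4 mM MgCl2, BSA, DTT, yeast tRNA and Tween-20, without and then with constant ligand. The apparent Kd is the median of filtered per-cluster fits after normalisation of green signal to red-channel RNA signal and control-cluster median Fmax.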

[1] = designed as: OFF switch for tryptophan, no ligand
[2] = ligand present: tryptophan, designed as: OFF switch for tryptophan
[3] = designed as: ON switch for tryptophan, no ligand
[4] = ligand present: tryptophan, designed as: ON switch for tryptophan

Row | Sequence | apparent Kd [1] | apparent Kd [2] | apparent Kd [3] | apparent Kd [4]
1 | AAAAUAAUGGCGGCCGCCACUAACUCAUAUACAUCAUGUACAUGAGGAUCACCCAUGUAGGUGUAUAGGACCGGGCCAUAAUUAA | 18.6 nM | 25.6 nM | – | –
2 | AAACAUGAGGAUCACCCAUGUUCUCCUGUCCGAGGACCGGUACGGCCGCCACUCGGUUCUCGGGAGGAUGGUCAAAGACUAUCCA | – | – | 13.7 nM | 13.6 nM
3 | AAUAACAUGAGGAUCACCCAUGUAAGUAAACGAGGACCGGUACGGCCGCCACUCGAAUAAAUAAAGUACCGGUAAGAUCCAGGGA | – | – | 14.8 nM | 16.8 nM
4 | AAUAGUCCUCGACAUGAGGAUCACCCAUGUCGAGGACCGGUACGGCCGCCACUCGACAUGAGGAUCACCCAUGUUGAGUGAUAAA | 8.34 nM | 7.72 nM | – | –
5 | AAUGCCGGAUCGGCCGCCACUGGUUGGCUCUGUGUACAUGAGGAUCACCCAUGUCCAUCCCAAACCAGGACCGGGAUCUUUGUGU | – | – | 13.1 nM | 8.83 nM
6 | AAUGUAUGGCACAUGAGGAUCACCCAUGUGCGAGGACCGGUACGGCCGCCACUCGGUCAAGGGAUCUUACCUCUAUACAUUAAUG | 10.4 nM | 18.8 nM | – | –
7 | AAUGUAUGGCACAUGAGGAUCACCCAUGUGCGAGGACCGGUACGGCCGCCACUCGGUCCUGGGAUCUUACAACUAUACAUUAAUG | 13.2 nM | 27 nM | – | –
8 | ACAUGAGGAUCACCCAUGUACAUCACCCGACGAGGACCGGUACGGCCGCCACUCGGGUAUAUAUUUACAUCGGGUGAUUUUACGU | – | – | 16.7 nM | 18 nM
9 | ACAUGAGGAUCACCCAUGUACGGUAUCAAUCGAGGACCGGUACGGCCGCCACUCGGAAAUAGAAGCGAUUAUUAGUGUUCUUUGU | – | – | 16.2 nM | 15.1 nM
10 | ACAUGAGGAUCACCCAUGUCAUGAGGUUCACGAGGACCGGUACGGCCGCCACUCGGGCUUCGGAUCACGGAUGUACAUGAUGAUC | – | – | 84 nM | 51.6 nM
11 | ACAUGAGGAUCACCCAUGUGUGUAAAUCCUCGAGGACCGGUACGGCCGCCACUCGAACGAGUGUAAGAUGAAUGUUACAUUCAUC | – | – | 105 nM | 38.3 nM
12 | ACAUGAGGAUCACCCAUGUGUGUAAGUCCUCGAGGACCGGUACGGCCGCCACUCGAUUGAGUGUAAGUUGAAUGUAACAUUCAAC | – | – | 16.7 nM | 13.8 nM
13 | ACGUCGCAUAGGAAAACUAUGUGACGAAAUCGAGGACCGGUACGGCCGCCACUCGUCCUCAACAUGAGGAUCACCCAUGUAAUAA | 18.7 nM | 36.6 nM | – | –
14 | ACUCGACCAUCAGCCAUUUGUGAAUCACGGCGAGGACCGGUACGGCCGCCACUCGACAUGAGGAUCACCCAUGUAAGACCGGUGU | 25.8 nM | 50.3 nM | – | –
15 | AGAUUCGACACGGCCGCCACUUGUGGUGGAUUAUCCUAUGUAAGACAUGAGGAUCACCCAUGUACAAGGACCGGGUGUUGAGUCU | 308 nM | 93.1 nM | – | –
16 | AGCAACAAGUCGGCCGCCACUCUUUUAACAUGAGGAUCACCCAUGUUUAUAUCAUGGUUUUAAUAGAGGACCGGGACAGUUGCAU | 35.1 nM | 41.8 nM | – | –
17 | AGCAUCUAGUCGGCCGCCACUCUUAUUACAUGAGGAUCACCCAUGUUUAAUUCAUGGUUAUAUUUGAGGACCGGGACAUUUGCAU | 61.7 nM | 55.8 nM | – | –
18 | AGGUGACAUGAGGAUCACCCAUGUGGCUUACGAGGACCGGUACGGCCGCCACUCGGUGUGACCUCCGCAUUCACAUAAUAAUCUU | – | – | 53.9 nM | 45.3 nM
19 | AGUGUCGGAGCGGCCGCCACUAGCACAUCUGGUCGCCAUGGCAACAUGAGGAUCACCCAUGUUGCUAGGACCGGGCUCAAUAUUU | 9.38 nM | 10.7 nM | – | –
20 | AUAUAUACAUGAGGAUCACCCAUGUUAUUUCGAGGACCGGUACGGCCGCCACUCGAUAGAGUAGAAGUAACAUUUGUUAGAUGAU | – | – | 21.6 nM | 13.2 nM
21 | AUCAUAAUAGACUCGUUAGAUUAUAUGGAACGAGGACCGGUACGGCCGCCACUCGUGAUGUACAUGAGGAUCACCCAUGUUAGCU | – | – | 14.7 nM | 15.2 nM
22 | AUUACAUGAGCAUCAGCACAUGAGGAUCACCGAGGACCGGUACGGCCGCCACUCGACACAUGAGGAUCACCCAUGUGUUGUUGUU | 286 nM | 244 nM | – | –
23 | AUUCAUGAAAACAUGACAUGAGGAUCACUCCGAGGACCGGUACGGCCGCCACUCGCGAGGAGGCACAUGAGGAUCACCCAUGUUA | – | – | 114 nM | 82.8 nM
24 | AUUUAUUAGACGGCCGCCACUUGAAAGCGACCUCAUAAAUGGGAACAUGAGGAUCACCCAUGUAAGAGGACCGGGUCUAGUAGAU | – | – | 104 nM | 300 nM
25 | CAAUAUAUAGCGGCCGCCACUUACUCAUGAGGUAACAACAUGAGGAUCACCCAUGUUUGAGGAUCAAGGACCGGGCUAUAUAUUG | – | – | 27.1 nM | 19.9 nM
26 | CAAUGCAGGUCGGCCGCCACUACACACAUGAGGAUCACCCAUGUAGUUACUGGGUGAAGUGGCAGUAGGACCGGGACCUGCAUAA | – | – | 373 nM | 265 nM
27 | CCGUUCUCUGCGGCCGCCACUCAAGGAGCUACAUAGCUCCUAGACAUGAGGAUCACCCAUGUCGCGAGGACCGGGUAGAUUCUCC | – | – | 49.5 nM | 33.2 nM

Row | Sequence | apparent Kd [1] | apparent Kd [2] | apparent Kd [3] | apparent Kd [4]
28 | CCUAUGCAGUCGGCCGCCACUGAUAAAAUUAUUUUUACCUCAGAAACAUGAGGAUCACCCAUGUACAGGACCGGGACUGUAUAGG | 18.1 nM | 38.5 nM | – | –
29 | CGAGUAAGAACAAUCGAAUAACGGUUUUCGCGAGGACCGGUACGGCCGCCACUCGUGUGAAAUAACACAUGAGGAUCACCCAUGU | – | – | 23.1 nM | 20 nM
30 | CGAUUUAAGACGGCCGCCACUAUUAAGUAACAAAAUAAACAUGAGGAUCACCCAUGUACAUGGGAUAGGACCGGGUCCAAUAUCG | – | – | 57.2 nM | 28.4 nM
31 | CGCCACUCGAGUGAUCCUCACGAGUGGCUACGAGGACCGGUACGGCCGCCACUCGAAUUAACAUGAGGAUCACCCAUGUAAUCCA | – | – | 86.3 nM | 62.5 nM
32 | CUACAUUUGUAGAAACCGGUCAACAAUAUUCGAGGACCGGUACGGCCGCCACUCGUAUAAUUUAAUACAUGAGGAUCACCCAUGU | – | – | 14.8 nM | 15.9 nM
33 | CUAUUUAUAGCGGCCGCCACUUACUCAUGAGGUAACAACAUGAGGAUCACCCAUGUUUGAGGAUCAAGGACCGGGCUAUGGAUAG | – | – | 26 nM | 20.1 nM
34 | CUCCCGUGGUCGGCCGCCACUGGAGGCCUCGCGCGACAUGAGGAUCACCCAUGUUGGCCCGGCUUCAGGACCGGGAUCGCGUGAG | – | – | 12.4 nM | 11.4 nM
35 | CUUGGCUGUGCGGCCGCCACUGGCUCAUCCUGCAUUACAUGAGGAUCACCCAUGUUGCGGCCUCCCAGGACCGGGCAUAGCCUGA | – | – | 253 nM | 139 nM
36 | GAGUAGAGGACGGCCGCCACUGAACAUGAGGAUCACCCAUGUCGUGAUCCGUUACCUAGGGUAGAUAGGACCGGGUCAUGUACUC | 42.6 nM | 42.5 nM | – | –
37 | GAUAUAUACUCGGCCGCCACUGAGAGAGUCAUGUAAACAUGAGGAUCACCCAUGUAAUAUAUAUACAGGACCGGGAGUAUAUUAA | 14.8 nM | 14.2 nM | – | –
38 | GCAUCCUAGUCGGCCGCCACUGCAUGUAGUUUUGCUACAUGGAAACAUGAGGAUCACCCAUGUAGCAGGACCGGGACUAGGAUGC | – | – | 27.5 nM | 11.5 nM
39 | GCCGCUGCCGCGGUGUGUGUGGGUGGGUGACGAGGACCGGUACGGCCGCCACUCGCGAUCGCACAUGAGGAUCACCCAUGUGUAA | 15 nM | 21.8 nM | – | –
40 | GCGGACAUGAGGAUCACCCAUGUAAAUCCUCGAGGACCGGUACGGCCGCCACUCGAACGAGUGGCACGCGAGUGCGCACUCGCGU | – | – | 24.7 nM | 25.4 nM
41 | GCUACAUGAGGAUCACCCAUGUAUGCGAGCCGAGGACCGGUACGGCCGCCACUCGCUUAACAUGAGGAUCACCCAUGUUGCUCGC | – | – | 24 nM | 14.8 nM
42 | GGACUCGUCACGGCCGCCACUGCGGUGGUGUGACAUGAGGAUCACCCAUGUUGUCAUGCGGCCCUUAGGACCGGGUGUCGCGUCC | 63.1 nM | 67.1 nM | – | –
43 | GGAUUCGGCACGGCCGCCACUGCGGUGGUGUGACAUGAGGAUCACCCAUGUUGUCAUGCGGCCCUUAGGACCGGGUGGCGUUUCC | 49.7 nM | 63.7 nM | – | –
44 | GGCCAUGGAAACAUGGCGGCGGCAUAUGCGCGAGGACCGGUACGGCCGCCACUCGGGCAACAUGAGGAUCACCCAUGUUCCUCAU | 211 nM | 454 nM | – | –
45 | GGCUUCAACUCGGCCGCCACUGGUGAUCCUCAUGUACAUGAGGAUCACCCAUGUACAUGAGACUACAGGACCGGGAGAUCAGCAA | – | – | 8.34 nM | 7.7 nM
46 | GGGUACAUCACGGCCGCCACUCAUGUAAAUACAUGAGGAUCACCCAUGUCGAUGGAGACAUCGGAGAGGACCGGGUGAUGUACCG | – | – | 338 nM | 272 nM
47 | GUAGCGACGACGGCCGCCACUCACACGAGAGGGUAGACCAACCUUCACAUGAGGAUCACCCAUGUGAGGACCGGGUUGUCGGUAC | 24 nM | 171 nM | – | –
48 | GUGCUGGUAUCGGCCGCCACUGUAACAUGACAUCCCAGGGCCGACAUGAGGAUCACCCAUGUUAACAGGACCGGGAUAUCAACGA | 14.2 nM | 25.4 nM | – | –
49 | GUUGAGACCUCGGCCGCCACUCGCCAUGAGGAUCUCCCAUGUAACAUGAGGAUCACCCAUGUACUGAGGACCGGGAGGUCCUUGU | – | – | 12.4 nM | 21.6 nM
50 | UACAUGAGGAUCACCCAUGUAUAACCGGUACGAGGACCGGUACGGCCGCCACUCGAAACAUGAGGAUCACCCAUGUGCUACUAUU | – | – | 34.5 nM | 35.6 nM
51 | UACCCAUGAGUUGGAAAAGCUCAUGGGUAUCGAGGACCGGUACGGCCGCCACUCGGCUGUACAUGAGGAUCACCCAUGUCAGGGU | – | – | 432 nM | 585 nM
52 | UAUAUAUAUCACGAACUGUGGUGUAUGUCUCGAGGACCGGUACGGCCGCCACUCGCGCGGCCUCACAUGAGGAUCACCCAUGUUG | 44.6 nM | 46 nM | – | –
53 | UAUCGUCAGACGGCCGCCACUAGAACAUGAGGAUCACCCAUGUAAGUGGCUGGUUCAUGGGUGUCUAGGACCGGGUCUGACGAAU | 17.2 nM | 37.2 nM | – | –
